SKN-1 inh = C. elegans SKN-1 inhibition. 0.49% of 360,000 active. AID 624304. C. elegans VP596 Pgst-4::GFP/RFP ratio, acrylamide-induced, 24 h. inhibition, % at 21.8 µM;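 active = interference check ratio from 0.5 to 1.5 plus GFP to RFP signal ratio inhibition reaching or exceeding a fixed threshold, cut at about 30% in these data, passing the limit was not always enough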
T cell HTS = modulates CD8 T cell binding to vesicles | 2C CD8+ T cell-vesicle binding, flow cytometry; hits give low values | response (vesicle binding), % at 7 µM | 0.068% of 330,000 active | AID 2052;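 active = response, share of CD8 T cells binding vesicles, and their 90th percentile fluorescence all below set limits, cut at about 80% in these data, passing the limit was not always enough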;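 also: values below 100% mean blocked vesicle binding to the CD8+ T cells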
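Read-out – percent CD8+ FL2 mean versus row control · System – murine 2C transgenic CD8+ T lymphocytes · Times – 1.5 h cell–vesicle binding at 37 °C, then 20 min icy labelling · Control set – naked vesicles low, QL9 vesicles with vehicle high · Detection – cytometric PE anti-B7-1 and Alexa647 anti-CD8 signals after 1% paraformaldehyde fixation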
Rin1-Abl PPI inh = blocks binding of human Rin1 to Abl; P00519+Q13671; TR-FRET Rin1/Abl binding, biochemical; inhibition, % at 7.35 µM; 0.4% of 360,000 active; in the data active = inhibition above about 5%, passing the limit was not always enough
Rce1 inhib = inhibitors of yeast Ras-converting enzyme; Q03530; yeast membranes, quenched prenylated peptide cleavage fluorescence; calls only; 0.27% of 290,000 active;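 active = fall in fluorescence gain of 50% or more versus controls, with final raw signal at or below 3038400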;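 also: plate controls were neutral control wells for no effect and wells lacking membranes for full effect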
GRK2 aptamer HTS = blocks RNA aptamer binding to human GRK2; P25098; bead flow cytometry, FAM-aptamer displacement from GRK2; inhibition of aptamer binding, % at 10 µM; 0.59% of 330,000 active; AID 488847;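 active = inhibition of aptamer binding above 40%, roughly 3 SD of noise, on plates passing a quality check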;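 also: median bead fluorescence of bound FAM aptamer so fluorescent compounds give negative values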
Target sequence (P25098 whole entry, looked up): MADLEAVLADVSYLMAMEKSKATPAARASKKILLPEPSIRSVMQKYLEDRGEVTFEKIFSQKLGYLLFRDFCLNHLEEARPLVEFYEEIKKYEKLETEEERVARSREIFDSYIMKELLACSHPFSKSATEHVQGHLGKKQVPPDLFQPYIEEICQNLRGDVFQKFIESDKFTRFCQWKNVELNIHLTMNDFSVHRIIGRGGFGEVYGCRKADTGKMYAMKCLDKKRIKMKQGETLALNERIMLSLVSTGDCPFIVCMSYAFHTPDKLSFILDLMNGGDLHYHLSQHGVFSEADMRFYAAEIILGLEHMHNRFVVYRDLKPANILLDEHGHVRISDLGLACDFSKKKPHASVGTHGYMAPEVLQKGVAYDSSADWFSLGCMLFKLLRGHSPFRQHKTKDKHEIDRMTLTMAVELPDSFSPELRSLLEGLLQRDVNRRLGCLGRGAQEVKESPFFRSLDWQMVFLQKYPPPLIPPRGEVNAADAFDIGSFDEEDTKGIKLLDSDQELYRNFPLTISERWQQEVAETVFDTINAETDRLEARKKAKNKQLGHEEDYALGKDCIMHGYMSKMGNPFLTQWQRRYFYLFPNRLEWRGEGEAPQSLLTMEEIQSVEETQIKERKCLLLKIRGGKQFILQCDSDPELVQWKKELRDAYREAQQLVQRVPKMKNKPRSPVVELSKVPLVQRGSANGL
Myeloid diff MLP = compounds promoting myeloid differentiation; ER-HoxA9 myeloid progenitors, lysozyme-GFP differentiation, flow cytometry; calls only at 10 µM; 1% of 360,000 active;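 active = normalized GFP-positive differentiation at or above the plate's own cutoff, the solvent-only control mean plus 3 SD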;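 also: cells exposed to compound for four days before flow analysis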
GRK2 CP1 = confirmation of human GRK2 inhibitors displacing RNA aptamer. shares compounds with GRK2 aptamer HTS. 4% of 2,000 active. bead-bound GRK2, FAM-aptamer displacement, flow cytometry. aptamer displacement, % at 10 µM;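 active = aptamer displacement above 40%, near three times the noise of non-fluorescent compounds, on plates passing quality checks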;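 also: negative values mostly reflect intrinsic compound fluorescence rather than true enhancement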
Aptamer quench = quenches fluorescent RNA aptamer, GRK2 hit artifact; shares compounds with GRK2 aptamer HTS; Fluorescent RNA aptamer beads, quenching, flow cytometry; hits give high values; fluorescence change (kMESF span), kMESF (no concentration beside the values); 110 tested, under 10 active;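 active = compounds whose bead fluorescence drops by more than 37 kMESF across the dose range, marking them as dye quenchers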
FAM quench CP1 = counter-screen for GRK2 aptamer inhibitors: fluorescent aptamer quenchers; shares compounds with GRK2 aptamer HTS; Carboxyfluorescein RNA aptamer on beads, flow cytometry quenching; hits give low values; fluorescence response (% of DMSO), % at 10 µM; 2,000 tested, under 10 active;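 active = compounds that quench the bead-bound fluorescent RNA probe, cutting fluorescence to under half of the solvent control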;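 also: counterscreen run without GRK2 so only probe quenching by compound is measured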
GRK2 CP2 = human GRK2 inhibition confirmation, cherry pick 2; shares compounds with GRK2 aptamer HTS; bead-bound GRK2, FAM-aptamer displacement, flow cytometry; inhibition of aptamer binding, % at 10 µM; 360 tested, under 10 active; AID 504782;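 active = inhibition of aptamer binding above 40%, about triple the noise seen with nonglowing compounds, on plates passing quality control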;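 also: negative values mostly come from compounds that fluoresce themselves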
FAM quench CP2 = quenches fluorescent RNA aptamer, GRK2 hit artifact. shares compounds with GRK2 aptamer HTS. carboxyfluorescein RNA aptamer beads, flow cytometry quenching; hits give low values. fluorescence response vs DMSO, % at 10 µM. 360 tested, under 10 active. AID 588494;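 active = response vs DMSO under 50%, meaning signal dropped by over half, treated as fluorescence quencher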;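 also: labelled aptamer on streptavidin beads without GRK2 as a quench counter-screen; 100% = bead fluorescence of DMSO wells and lower means quenching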
An asterisk follows results filed as active; i = inactive; u = inconclusive; x = no result shown. An excerpt weighted towards active compounds, which were near 2.6% of everything screened.

SMILES	SKN-1 inh	T cell HTS	Rin1-Abl PPI inh	Rce1 inhib	GRK2 aptamer HTS	Myeloid diff MLP	GRK2 CP1	FAM quench CP1	others
CC(C)CCn1c(COc2ccccc2)n[nH]c1=S	-6	261	2	i	53*	i	-8	106
CCc1cccc(NC(=O)C2CCCN(c3ncnc4c3nc3n4CCCCC3)C2)c1 (centres undefined)	8	199	2	i	0	i	4	102
CCCN1C(=O)/C(=C\C=C2/Sc3ccccc3N2CC)SC1=S	x	x	x	i	x	x	x	x
O=C1CC(N(Cc2ccc3c(c2)OCO3)C(=O)Nc2ccc(F)cc2)C(=O)N1c1ccccc1 (centres undefined)	1	x	2	i	0	i	x	x
Cc1cccc(C(=O)OCC(=O)c2c(C)[nH]c3ccccc23)c1O	-13	197	1	x	5	i	x	x
COc1ccc(NC(=O)CCCC(=O)OCC(=O)c2cccc(OC)c2)cc1	8	555	0	i	1	i	x	x
O=C1c2cccc3c([N+](=O)[O-])ccc(c23)C(=O)N1O	-69	157	-1	i	56*	u	-6	97
Cc1cc(C)c(S(=O)(=O)c2c(C)cccc2C)c(Cl)n1	-27	529	1	i	81*	i	-1	100
COc1ccc(C(=O)NCc2cccc(Cl)c2)cc1S(=O)(=O)N1CCOCC1	3	225	1	x	0	i	x	x
Cc1c(NS(=O)(=O)c2ccc3[nH]c(=O)[nH]c3c2)c(=O)n(-c2ccccc2)n1C	-3	307	-1	i	75*	i	1	106
CCOc1ccc(C)cc1S(=O)(=O)n1cnc2ccccc21	15	842	0	i	0	u	x	x
Cc1ccc(C(=O)O)cc1N1CCCC1=O	15	271	-1	i	61*	i	0	96
COc1ccc(CN(C)C(=O)c2ccc(NC(=O)CC3SC(N4CCCC4)=NC3=O)cc2)c(OC)c1OC (centres undefined)	0	517	-3	i	0	i	x	x
CCOC(=O)c1ccc(NC(=O)CN2CCN(Cc3ccccc3)CC2)cc1	7	456	2	i	4	i	x	x
COc1cccc(CNc2ccc3[nH]c(=O)[nH]c3c2)c1OCc1ccccc1F	8	113	-5	i	91*	i	3	101
Cn1c(=O)n(CCc2ccccc2)c(=O)c2c1ncn2Cc1ccccc1	10	366	5	i	74*	i	-2	100
CC(=O)Nc1nc(-c2ccccc2)cc(-c2ccco2)c1C#N	12	522	-2	x	80*	i	-4	99
O=C(O)CC/C(=N/NC(=O)CNC(=O)c1ccc2c(c1)OCCO2)c1ccccc1	0	220	2	i	1	x	1	103
O=C(Nc1cccc(-c2ccc(N3CCOCC3)nn2)c1)c1ccccc1Cl	20	244	2	i	1	i	1	102
CCCC#Cc1cnc2c(c1)C(=O)N([C@H](C)CO)C[C@H](C)[C@@H](CN(C)C(=O)CCN1CCCCC1)O2	4	x	0	x	x	i	x	x
O=C(CCCl)N1CCN(c2nc(-c3ccccc3)cs2)CC1	10	179	4	i	14	i	x	x
CC1=C(C(=O)N(C(C)C)C(C)C)CC(CC(=O)NCCCN(C)C)C(=O)N1CCCN1CCCC1=O (centres undefined)	11	x	1	x	x	i	x	x
Nc1ccccc1SCc1csc(-c2ccc(Cl)cc2)n1	6	202	-2	i	0	i	x	x
C[C@H]1CCC2[C@](C)(CO)[C@@H](O)CC[C@]2(C)[C@@]12CCC(CO)(CCO)O2 (some centres undefined)	-7	0	1	i	44*	i	x	x	GRK2 CP2=14;FAM quench CP2=102
Cc1nc(-c2ccc(F)cc2)c(CC(=O)N2CCN(S(=O)(=O)c3cccc(Cl)c3)CC2)s1	14	388	1	i	1	i	x	x
SMILES	SKN-1 inh	T cell HTS	Rin1-Abl PPI inh	Rce1 inhib	GRK2 aptamer HTS	Myeloid diff MLP	GRK2 CP1	FAM quench CP1	others
O=C(CN1C(=O)S/C(=C\c2ccccc2)C1=O)NNC(=O)c1ccccc1O	7	457	-1	i	0	i	x	x
O=C(NC1CCCCC1)C(c1ccc(C(F)(F)F)cc1)n1c(=O)c(-c2ccco2)nc2ccccc21 (centres undefined)	9	x	x	x	x	i	x	x
COC(=O)c1cc2c(=O)n3ccccc3nc2n(Cc2cccnc2)c1=N	x	436	x	i	1	x	x	x
O=C(NCC1CCN(Cc2cccc(Cl)c2)CC1)C1CCCN(c2ncnc3c2nc2n3CCCCC2)C1 (centres undefined)	-2	188	-4	i	0	i	-6	100
CC1CN(C(=O)CCC(=O)NCc2ccc(Cl)cc2)c2ccccc2O1 (centres undefined)	5	565	-3	i	1	i	x	x
COc1cccc(-n2nnc3c(=O)n(CC(=O)Nc4ccc(C)cc4)cnc32)c1	17	454	-3	i	0	i	x	x
COc1ccc(NC(=O)c2ccccc2NC(=O)c2ccccc2)cc1	13	302	1	i	41*	i	x	x	GRK2 CP2=-22;FAM quench CP2=97
CCNc1nc(NCC)n2c(SCC(=O)Nc3ccc(NC(C)=O)cc3)nnc2n1	5	351	-1	i	31	i	x	x	GRK2 CP2=0;FAM quench CP2=106
CC(C)CCN1CCN(Cc2nc3c(s2)CCCC3)CC1CCO (centres undefined)	0	332	4	i	0	i	x	x
O=C(O)c1ccc(-n2cccc2/C=C2/SC(=O)N(CC(=O)N3CCCC3)C2=O)cc1	18	517	0	i	82*	x	63*	133	Aptamer quench=16
Cc1ccc(NC(=O)C2C3C=CC(O3)C2C(=O)O)c(C)c1 (centres undefined)	-17	137	4	i	4	i	x	x

Screening results as filed in PubChem.
